Measurements: paper PMC3092375 (Journal of natural products, 2011)

Assays:
α-glucosidase = α-glucosidase (Saccharomyces cerevisiae, UniProt P53341); settings: previous report; cited from earlier work
[1] = test system: DU145 (prostate) cancer cell line; assay: in vitro cytotoxicity; type: cell-based, human; settings: DU145 versus the other cancer cell lines
[2] = test system: HCT-8 (colon) cancer cell line; assay: in vitro cytotoxicity; type: cell-based, human; settings: HCT-8 colon cells; compared with KB and DU145
Summary of the method: (§1)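 Cells grown in RPMI-1640 with 25 mM HEPES, 0.25% sodium bicarbonate, 10% FBS and 100 μg/mL kanamycin. Freshly trypsinized cells were seeded at 5000 per well, and test compound was added from DMSO-diluted stock. After three days, cells were fixed with cold 10% TCA and stained with 0.4% sulforhodamine B, and the solubilized dye was read at 562 nm.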

[3] = test system: A549 (lung) cancer cell line; assay: in vitro cytotoxicity; type: cell-based, human; settings: A549 lung cells; compared with KB and DU145
Summary of the method: as §1

[4] = test system: KB (nasopharyngeal) cancer cell line; assay: in vitro cytotoxicity; type: cell-based, human; settings: KB versus the other cancer cell lines
human neutrophils [5] = assay: superoxide anion generation by human neutrophils in response to fMLP/CB; type: cell-based; settings: Neutrophil
human neutrophils [6] = assay: elastase release by human neutrophils in response to fMLP/CB; type: cell-based; settings: read-out: elastase IC50, mean ± S.E.M. (n = 3–4)

α-glucosidase, sequence (P53341 whole entry): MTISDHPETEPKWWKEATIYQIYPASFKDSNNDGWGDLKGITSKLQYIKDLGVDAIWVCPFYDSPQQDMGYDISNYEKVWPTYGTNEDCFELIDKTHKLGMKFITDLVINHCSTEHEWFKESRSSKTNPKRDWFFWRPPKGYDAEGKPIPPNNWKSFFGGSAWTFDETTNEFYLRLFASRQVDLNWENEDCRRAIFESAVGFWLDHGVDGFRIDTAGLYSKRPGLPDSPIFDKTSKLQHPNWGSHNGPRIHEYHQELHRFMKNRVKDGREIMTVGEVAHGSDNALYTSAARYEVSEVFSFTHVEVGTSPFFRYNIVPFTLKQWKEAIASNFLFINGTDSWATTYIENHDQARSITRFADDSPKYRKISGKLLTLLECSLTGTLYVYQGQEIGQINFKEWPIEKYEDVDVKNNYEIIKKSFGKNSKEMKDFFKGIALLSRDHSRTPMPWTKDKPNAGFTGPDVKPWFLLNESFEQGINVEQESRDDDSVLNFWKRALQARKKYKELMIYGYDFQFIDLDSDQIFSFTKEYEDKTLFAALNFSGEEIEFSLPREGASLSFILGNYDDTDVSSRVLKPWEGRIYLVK

Structure (SMILES): C=C[C@H](O)C#CC#C/C=C/[C@@H](O)CCCCCCC [Compound 29, (3S,10S)-panaxydiol]
- inhibition of α-glucosidase activity (α-glucosidase): strongly inhibited

Structure (SMILES): C/C(=C/CC[C@](C)(O)[C@H]1CC[C@]2(C)[C@@H]1[C@H](O)C[C@@H]1[C@@]3(C)CC[C@H](O)C(C)(C)[C@@H]3[C@@H](O[C@@H]3O[C@H](CO)[C@@H](O)[C@H](O)[C@H]3O[C@@H]3O[C@H](CO)[C@@H](O)[C@H](O)[C@H]3O)C[C@]12C)CO [Compound 1, panajaponol A]
- selective cytotoxic activity [1]: greater than two- to three-fold selective
- cytotoxicity [2]: significantly less susceptible
- cytotoxicity [3]: significantly less susceptible
- selective cytotoxic activity [4]: greater than two- to three-fold selective

Structure (SMILES): CC1(C)CC[C@]2(C(=O)O[C@@H]3O[C@H](CO)[C@@H](O)[C@H](O)[C@H]3O)CC[C@]3(C)C(=CC[C@@H]4[C@@]5(C)CC[C@H](O[C@@H]6O[C@H](C(=O)O)[C@@H](O[C@H]7O[C@@H](CO)[C@H](O)[C@H]7O)[C@H](O[C@@H]7O[C@H](CO)[C@@H](O)[C@H](O)[C@H]7O)[C@H]6O)C(C)(C)[C@@H]5CC[C@]43C)[C@@H]2C1 [Compound 9, stipuleanoside R2]
- IC50 (human neutrophils [5]; read-out: IC50 values, inhibition of superoxide anion generation and elastase release): 0.78 to 43.6 µM

Structure (SMILES): c1ccc2c(c1)[I+]c1ccccc1-2 [DPI, Diphenyleneiodonium, reference compound]
- IC50 (human neutrophils [5]; read-out: superoxide IC50): 1.02 ± 0.35 µM

Structure (SMILES): O=S(=O)(F)Cc1ccccc1 [PMSF, phenylmethylsulfonyl fluoride]
- IC50 (human neutrophils [6]): 95 ± 25 µM

Structure (SMILES): C=CCCCCC[C@H](O)[C@@H](O)CC#CC#C[C@@H](O)CC [Compound 27, panaxjapyne C]
- inhibition of α-glucosidase activity (α-glucosidase): strongly inhibited

Structure (SMILES): C=C[C@H](O)C#CC#CC[C@@H](O)[C@H](O)CCCCCCC [Compound 30, (3S,9R,10R)-panaxytriol]
- inhibition of α-glucosidase activity (α-glucosidase): strongly inhibited

Structure (SMILES): C=C[C@@H](O)C#CC#CC/C=C\CCCCCCC [Compound 28, (3R)-(−)-falcarinol]
- inhibition of α-glucosidase activity (α-glucosidase): strongly inhibited

Structure (SMILES): CCCCCCC/C=C\CC#CC#CC(O)CC (stereo not drawn) [Compound 25, panaxjapyne A]
- inhibition of α-glucosidase activity (α-glucosidase): strongly inhibited
